# From ChEMBL document CHEMBL4321803 (J Med Chem, 2019)
# Calls of active or inactive are those of the source. No cut-off for these calls is given here.
# What was measured:
# [1] = Inhibition of Stenotrophomonas maltophilia class B3 metallo beta-lactamse L1 assessed as reduction in breakdown of cephalosporin FC-5 after 10 mins by fluorescence method
# How it was run: (§1)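 Enzyme levels: L1 50 pM, IMP-1 20 pM, NDM-1 20 pM, VIM-1 100 pM, VIM-2 500 pM. Inhibitor pre-incubated with enzyme 10 min. Initial rates by fluorescence (ex 380/em 460 nm). Four-parameter fit for IC50.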
# [2] = Inhibition of bacterial class D serine beta-lactamase OXA-10 assessed as reduction in breakdown of cephalosporin FC-5 after 10 mins by fluorescence method; parameters: species or system Bacteria
# How it was run: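 Run in SBL buffer (phosphate pH 7.4, 0.01% v/v Triton X-100) at room temperature with 5 μM FC5. Enzyme levels: OXA-10 250 pM, OXA-48 12.5 nM. Enzyme pre-incubated with inhibitor 10 min. Initial rates by fluorescence (ex 380/em 460 nm). IC50 from a four-parameter log(inhibitor) fit.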
# [3] = Inhibition of bacterial class D serine beta-lactamase OXA-10 assessed as reduction in breakdown of cephalosporin FC-5 in presence of aqueous sodium bicarbonate after 10 mins by fluorescence method; parameters: species or system Bacteria
# How it was run: (§2)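 SBL buffer (phosphate pH 7.4, 0.01% v/v Triton X-100) supplemented with 100 mM NaHCO3, room temperature, FC5 5 μM. Enzyme levels: OXA-10 250 pM, OXA-48 12.5 nM. Inhibitor pre-incubated with enzyme 10 min. Initial rates by fluorescence at 380/460 nm. IC50 from a four-parameter fit.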
# [4] = Inhibition of bacterial class B1 metallo beta-lactamase IMP-1 assessed as reduction in breakdown of cephalosporin FC-5 after 10 mins by fluorescence method; parameters: species or system Bacteria; how it was run: as §1
# [5] = Inhibition of Aeromonas hydrophila class B2 metallo beta-lactamse CphA assessed as reduction in meropenem hydrolysis after 10 mins by UV absorbance method
# [6] = Inhibition of bacterial class D serine beta-lactamase OXA-48 assessed as reduction in breakdown of cephalosporin FC-5 in presence of aqueous sodium bicarbonate after 10 mins by fluorescence method; parameters: species or system Bacteria; how it was run: as §2
# [7] = Inhibition of bacterial class B1 metallo beta-lactamase NDM-1 assessed as reduction in breakdown of cephalosporin FC-5 after 10 mins by fluorescence method; parameters: species or system Bacteria
# How it was run: (§3)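 Enzyme levels: L1 50 pM, IMP-1 20 pM, NDM-1 20 pM, VIM-1 100 pM, VIM-2 500 pM. Inhibitor pre-incubated with enzyme 10 min. Four-parameter fit for IC50.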
# [8] = Inhibition of bacterial class B1 metallo beta-lactamase VIM-1 assessed as reduction in breakdown of cephalosporin FC-5 after 10 mins by fluorescence method; parameters: species or system Bacteria; how it was run: as §3
# [9] = Inhibition of Pseudomonas aeruginosa class C serine beta-lactamase AmpC assessed as reduction in breakdown of cephalosporin FC-5 after 10 mins by fluorescence method
# How it was run: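 AmpC at 500 pM was pre-incubated with inhibitor for 10 min at room temperature in phosphate buffer, pH 7.4, with 0.01% (v/v) Triton X-100, then given 5 μM FC5. Initial hydrolysis rates were read by fluorescence (ex 380 nm, em 460 nm), and IC50 was taken from a four-parameter log(inhibitor) vs response fit.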
# [10] = Inhibition of bacterial class B1 metallo beta-lactamse VIM-2 assessed as reduction in breakdown of cephalosporin FC-5 after 10 mins by fluorescence method; parameters: species or system Bacteria; how it was run: as §1
# Beta-lactamase OXA-10 = Beta-lactamase OXA-10 (Pseudomonas aeruginosa, UniProt P14489); assay: Inhibition of Pseudomonas aeruginosa class D serine beta-lactamase OXA-10 expressed in Escherichia coli BL21(DE3) cells assessed as reduction in breakdown of cephalosporin FC-5 in presence of aqueous sodium bicarbonate after 10 to 300 mins by fluorescence method
# [11] = Inhibition of Pseudomonas aeruginosa PAO1 class C serine beta-lactamase N-terminal His- tagged AmpC expressed in Escherichia coli BL21(DE3) cells assessed as reduction in breakdown of cephalosporin FC-5 preincubated for 10 to 300 mins followed by cephalosporin FC-5 addition by fluorescence method
# [12] = Inhibition of recombinant bacterial class B1 metallo beta-lactamase IMP-1 expressed in Escherichia coli assessed as reduction in breakdown of cephalosporin FC-5 preincubated for 10 mins followed by cephalosporin FC-5 addition by fluorescence method; parameters: species or system Bacteria; how it was run: as §1
# [13] = Inhibition of recombinant bacterial class B1 metallo beta-lactamase NDM-1 expressed in Escherichia coli assessed as reduction in breakdown of cephalosporin FC-5 preincubated for 10 mins followed by cephalosporin FC-5 addition by fluorescence method; parameters: species or system Bacteria; how it was run: as §1
# [14] = Inhibition of Klebsiella pneumoniae class D serine beta-lactamase N-terminal His-tagged OXA-48 expressed in Escherichia coli BL21(DE3) cells assessed as reduction in breakdown of cephalosporin FC-5 in presence of aqueous sodium bicarbonate after 10 to 300 mins by fluorescence method
# [15] = target: Metallo-beta-lactamase type 2 (Klebsiella pneumoniae) (UniProt C7C422); assay: Inhibition of metallo beta-lactamase NDM-1 in Klebsiella pneumoniae B68-1 assessed as potentiation of meropenem-induced antibacterial activity by measuring meropenem MIC at 10 ug/ml by agar dilution method (Rvb > 64 ug/ml)
# How it was run: (§4)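 Agar dilution MIC of meropenem or cefepime combined with the inhibitor, against NDM-1-producing clinical isolates of E. coli and K. pneumoniae. Interpreted per EUCAST/CLSI guidelines. Reference strain MICs within ±1 log2 dilution of reference values.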
# [16] = target: Metallo-beta-lactamase type 2 (Klebsiella pneumoniae) (UniProt C7C422); assay: Inhibition of metallo beta-lactamase NDM-1 in Klebsiella pneumoniae B68-1 assessed as potentiation of cefepime-induced antibacterial activity by measuring cefepime MIC at 10 ug/ml by agar dilution method (Rvb > 64 ug/ml); how it was run: as §4
# Bacteria = assay: Reversible inhibition of bacterial class B1 metallo beta-lactamase NDM-1 assessed as reduction in breakdown of cephalosporin FC-5 after 15 to 180 mins by fluorescence method
# Escherichia coli [17] = assay: Inhibition of metallo beta-lactamase NDM-1 in Escherichia coli 91N assessed as potentiation of meropenem-induced antibacterial activity by measuring meropenem MIC at 10 ug/ml by agar dilution method (Rvb > 64 ug/ml); how it was run: as §4
# Escherichia coli [18] = assay: Inhibition of metallo beta-lactamase NDM-1 in Escherichia coli 91N assessed as potentiation of cefepime-induced antibacterial activity by measuring cefepime MIC at 10 ug/ml by agar dilution method (Rvb > 64 ug/ml); how it was run: as §4
# Escherichia coli [19] = assay: Inhibition of metallo beta-lactamase NDM-1 in Escherichia coli IR57 assessed as potentiation of cefepime-induced antibacterial activity by measuring cefepime MIC at 10 ug/ml by agar dilution method (Rvb > 64 ug/ml); how it was run: as §4
# [20] = Inhibition of bacterial class D serine beta-lactamase OXA-48 assessed as reduction in breakdown of cephalosporin FC-5 after 10 mins by fluorescence method; parameters: species or system Bacteria
# How it was run: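 Run in SBL buffer (phosphate pH 7.4, 0.01% v/v Triton X-100) at room temperature with 5 μM FC5. Enzyme pre-incubated with inhibitor 10 min. IC50 from a four-parameter log(inhibitor) fit.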
# [21] = target: Metallo-beta-lactamase type 2 (Klebsiella pneumoniae) (UniProt C7C422); assay: Inhibition of metallo beta-lactamase NDM-1 in Klebsiella pneumoniae IR43 assessed as potentiation of cefepime-induced antibacterial activity by measuring cefepime MIC at 10 ug/ml by agar dilution method (Rvb > 64 ug/ml); how it was run: as §4
# Escherichia coli [22] = assay: Inhibition of metallo beta-lactamase NDM-1 in Escherichia coli S117 assessed as potentiation of cefepime-induced antibacterial activity by measuring cefepime MIC at 10 ug/ml by agar dilution method (Rvb > 64 ug/ml); how it was run: as §4
# Escherichia coli [23] = assay: Inhibition of metallo beta-lactamase NDM-1 in Escherichia coli S117 assessed as potentiation of meropenem-induced antibacterial activity by measuring meropenem MIC at 10 ug/ml by agar dilution method (Rvb > 64 ug/ml); how it was run: as §4
# Escherichia coli [24] = assay: Inhibition of metallo beta-lactamase NDM-1 in Escherichia coli IR57 assessed as potentiation of meropenem-induced antibacterial activity by measuring meropenem MIC at 10 ug/ml by agar dilution method (Rvb > 64 ug/ml); how it was run: as §4
# Metallo-beta-lactamase type 2 (Klebsiella pneumoniae), sequence (C7C422 whole entry): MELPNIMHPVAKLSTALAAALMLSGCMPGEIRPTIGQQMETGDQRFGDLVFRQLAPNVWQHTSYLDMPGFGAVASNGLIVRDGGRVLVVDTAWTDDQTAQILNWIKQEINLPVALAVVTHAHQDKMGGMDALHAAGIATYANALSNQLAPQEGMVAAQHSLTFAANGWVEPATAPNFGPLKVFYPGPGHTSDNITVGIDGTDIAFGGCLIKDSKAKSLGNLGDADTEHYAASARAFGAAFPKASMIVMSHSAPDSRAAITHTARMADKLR
# Beta-lactamase OXA-10, sequence (P14489 whole entry): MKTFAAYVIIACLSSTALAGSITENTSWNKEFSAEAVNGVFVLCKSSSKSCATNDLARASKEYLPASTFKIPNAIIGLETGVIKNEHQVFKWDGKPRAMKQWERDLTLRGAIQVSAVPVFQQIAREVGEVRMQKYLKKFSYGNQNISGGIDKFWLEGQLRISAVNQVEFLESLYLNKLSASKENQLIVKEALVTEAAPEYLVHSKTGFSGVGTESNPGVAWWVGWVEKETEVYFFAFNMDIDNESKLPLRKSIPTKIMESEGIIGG
SMILES,IC50 [1],IC50 [2],IC50 [3],IC50 [4],IC50 [5],IC50 [6],IC50 [8],IC50 [9],IC50 [10],further results
O=C(O)C[C@@H]1CC[C@H](NC(=O)Cc2cccs2)B(O)O1 [VABORBACTAM],336 µM,> 400000 nM,> 400000 nM,126 µM,631 µM,32 µM,398 µM,5000 nM,316 µM,IC50 [7]: 631 µM
NCc1ccc(C(=O)N[C@H]2Cc3cccc(C(=O)O)c3OB2O)cc1,,,,,> 100 µM,,0.085 µM,,,IC50 (Beta-lactamase OXA-10): 5.1 µM; IC50 [11]: 120 nM; IC50 [12]: 1000 nM; IC50 [13]: 29 nM; IC50 [14]: 2600 nM
NCCN[C@H]1CC[C@H](CC(=O)N[C@H]2Cc3cccc(C(=O)O)c3OB2O)CC1,> 10 µM,234 nM,645 nM,2.51 µM,2.51 µM,2.39 µM,,301 nM,0.0005 µM,MIC [15]: 0.5 µg/mL; MIC [16]: 0.5 µg/mL; inhibition (Bacteria): Active; MIC (Escherichia coli [17]): 0.125 µg/mL; MIC (Escherichia coli [18]): 4 µg/mL; MIC (Escherichia coli [19]): 8 µg/mL; IC50 [20]: 537 nM; MIC [21]: 0.5 µg/mL; MIC (Escherichia coli [22]): 16 µg/mL; MIC (Escherichia coli [23]): 1 µg/mL; MIC (Escherichia coli [24]): 0.5 µg/mL
